# Rows were chosen to be rich in hits. Some 12% of all compounds tested hit in one or more screens of this group.
# Autophagy HCS = autophagy modulation, high-content screen; MEF GFP-LC3 puncta imaging; test concentration mostly 10 µM; calls only at 10 µM (by protocol); hit rate 0.98% among 190,000;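 active = percentage of spot-positive cells more than 3 SD above its plate mean, without a fluorescence outlier flag or 80% toxicity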;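 also: spot-positive cell cutoff set from DMSO-treated cells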
# L major viab = reduces viability of Leishmania major promastigotes; resazurin fluorescence viability; inhibition, % at 10 µM; hit rate 9% among 200,000; in the data active = inhibition above about 50%;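 also: promastigotes grown with compound for 44 hours at 28 °C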
# b-catenin transl = modulators of beta-catenin nuclear translocation. HeLa beta-catenin nuclear translocation, immunofluorescence imaging. nuclear translocation activity, % at 5 µM. hit rate 0.3% among 190,000;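 active = nuclear translocation activity above 50% at 5 µM, with a well cell count of 50 or more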;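 also: per-cell ratio of nuclear to cytoplasmic median beta-catenin stain intensity; plate controls were DMSO negative control for no effect and GSK-3 inhibitor IX positive control for full effect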
#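 test system = HeLa cells, endogenous beta-catenin | dosing = single 5 µM dose plus 0.02–20 µM confirmation series | times = compound treatment 24 h, 37°C, 5% CO2 | technique = beta-catenin immunofluorescence imaging with DAPI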
# MT stabilize HCS = microtubule stabilization, imaging screen. HeLa tubulin immunostaining HCS, 24 h; share of cells brighter than vehicle mean+2SD. % tubulin-high responders, % at 10 µM. hit rate 0.83% among 200,000;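 active = plate Z-score above 3 for both tubulin-high and condensed-nucleus cell shares, with cell loss under 80%, at 10 µM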;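 also: anti alpha tubulin signal scored within the nucleus-defined area of each cell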
# Dynein transport = dynein cargo transport inhibition; z-score, hits read low; 3617.4 mouse cells, GR-EGFP nuclear translocation imaging; test concentration mostly 20 µM; stimulated with dexamethasone, 1 µM; active compounds read low; hit rate 0.47% among 220,000;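 active = plate z-score of nuclear minus cytoplasmic receptor signal below a set negative limit, without overly bright fluorescence or cell loss, cut at about -3.5 in these data, passing the limit was not always enough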;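 also: z-score of nuclear minus cytoplasmic ring GR-EGFP intensity difference per well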
#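 Buffer or medium: tet-free medium with charcoal-stripped serum / Also added: dexamethasone agonist, 1.0 µM final, for 30 min / Timing: induction 48 h, compound 1 h, agonist 30 min / Measured by: high-content fluorescence imaging after fixation / Read-out: nuclear-to-cytoplasmic GR-EGFP distribution per well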
# CHOP inhibitor = blocks CHOP induction under ER stress | hit rate 3.8% among 220,000 | inhibition, % at 10 µM | CHO-K1 CHOP-promoter luciferase, tunicamycin-induced, 15-18 h;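 active = compounds that reduced the stress-induced luciferase reporter signal by more than about 70% of percent inhibition, limit read from the data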;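 also: 0% = tunicamycin plus vehicle and 100% = wells without tunicamycin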
# Lmaj promast 1uM = inhibitors of Leishmania major promastigote growth, repeat at 1 uM; L. major promastigote growth, resazurin fluorescence, 48 h; shares compounds with L major viab; hit rate 13% among 1,100; inhibition, % at 1 µM;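 active = inhibition above about 50% in both repeat tests, limit read from the data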
# * marks the source's active call; other numbers are inactive results; i = inactive; ? = inconclusive; · = no result shown; + = active, no number.
SMILES,Autophagy HCS,L major viab,b-catenin transl,MT stabilize HCS,Dynein transport,CHOP inhibitor,Lmaj promast 1uM
CN(c1ccc(O)cc1)c1nc(-c2ccccc2)cs1,i,89*,-2,2,-0.41,90*,-5
NNc1nc(-c2ccccc2)cc(-c2ccccc2)n1,i,91*,0,2,-0.9,64,-22
CN(C)CCNC(C(=O)Nc1cccc(C(F)(F)F)c1)c1ccccc1 (stereo unspecified),i,-1,0,4,-0.41,-1,·
Cc1cccc(NC(=S)NC2CC3CCCC(C2)N3CC(C)C)c1 (stereo unspecified),i,95*,0,7,1.7,9,5
CN(Cc1ccccc1)S(=O)(=O)c1cccc(C(=O)O)c1,i,-5,0,2,-0.45,8,·
Cc1ccc(-n2cccc2C(=S)N=P(N(C)C)(N(C)C)N(C)C)cc1,i,57*,-1,2,-0.49,1,-6
Cc1ccc(NC(=S)NCCSc2ccc(Cl)cc2)cc1,i,28,-2,2,0.39,-13,·
CNC(=O)COc1cccc(C(=O)NCc2ccccc2)c1,i,-4,-3,4,1.9,13,·
CCc1ccc(OCCCC(=O)NCc2ccccc2)cc1,i,-3,-2,4,-1,3,·
CCCC(C)NCC(=O)Nc1ccccc1-c1ccccc1 (stereo unspecified),i,18,0,1,1.7,-7,·
CCOC(=O)c1c(C)oc2ccc(O)c(CN3CCCCC3)c12,i,88*,1,2,-1,1,-10
COc1cc(OC)c(OC)cc1/C=N/NC(=O)CCc1c(C)n[nH]c1C,·,·,0,·,1,6,·
CCCCCCn1c(O)c(/C=C2\C=NN=C2c2ccccc2)sc1=S,i,-4,5,2,0.087,51,·
CC(=O)Nc1ccc(S(=O)(=O)Oc2ccc(/C=C3\SC(N)=NC3=O)cc2)cc1,i,2,-2,3,-0.55,8,·
N#Cc1ccc(Oc2ccc(-c3nc4ccccc4nc3-c3ccccc3)cc2)cc1C#N,i,93*,5,2,-0.5,4,1
COc1ccccc1NC(=S)N(Cc1ccco1)Cc1cc2cccc(C)c2[nH]c1=O,i,100*,5,4,0.53,-15,18
COc1ccc(N(CC(=O)Nc2cccc(N(C)S(C)(=O)=O)c2)S(=O)(=O)c2ccccc2)cc1Cl,i,56*,-4,5,1.3,37,-6
CC1=C(C(=O)Nc2cc(-c3cccc(F)c3)[nH]n2)C2(CCCCC2)OC1=O,i,100*,0,6,-1,82*,89*
Cc1cc2nc3c(nc2cc1C)C(O)=C3O,·,·,-1,·,-0.89,-18,·
COCCNC(=O)C(OC(=O)C1=Cc2ccccc2OC1)C(C)C (stereo unspecified),i,-5,-2,3,-0.28,7,·
COc1cccc(OC)c1OCCCOc1c(OC)cccc1OC,i,6,·,2,-0.61,-34,·
Cc1cccc(C)c1-n1nnnc1C1(Nc2ccccc2)CCCCC1,?,100*,-1,3,1.2,51,-11
CCOc1ccccc1CN1CCN(C2CCOCC2)CC1CCO (stereo unspecified),i,0,2,2,1.2,-13,·
C=CCn1c(C)nnc1SCC(=O)N1CCN(S(=O)(=O)c2ccccc2)CC1,·,·,0,·,1.4,19,·
CC(C)n1cnnc1SCC(=O)Nc1cccc(S(=O)(=O)N(C)c2ccccc2)c1,·,·,-2,·,-0.5,12,·
O=C(NCc1ccco1)C1(c2ccc(Br)cc2)CCCC1,i,32,·,2,1.8,29,·
O=C(/C=C\c1ccco1)Nc1nc(-c2ccc3ccccc3c2)cs1,i,3,-1,5,-1.4,4,·
CCN(C(=O)c1ccc(C(C)(C)C)cc1)c1nnc(Cn2nnc3ccccc32)s1,i,54*,-2,8,1.5,·,36
CN(C)c1cc[n+](Cc2c(Cl)cccc2Cl)cc1,i,84*,2,4,0.13,0,-2
O=S(=O)(CC(CN1CCCCC1)N1CCCCC1)c1ccc2ccccc2c1 (stereo unspecified),i,99*,-4,3,-2.1,11,?

# From PubChem
